Each structure is given as a SMILES string.

This series is described as follows: Toxicity liver stage against HepG2, at 10uM. Format: cell-based. Also noted: test concentration 10 uM, cell line HepG2-A16-CD81EGFP. The conditions noted are these: human, HepG2-A16-CD81EGFP cells; read-out: INHIBITION
The essentials:
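Uninfected HepG2-A16-CD81EGFP cells, 3 × 10^3 per well, 1536-well, plated on prespotted compound at 10 μM final, parasite-free screening media added to match infected plates; puromycin 10 μM positive, DMSO 0.5% negative; run in parallel with 48 h PbLuc assay at 37 °C, 5% CO2; viability by CellTiter-Glo luminescence, normalized to controls.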
For the molecule `Cc1oc(C)c(C(=O)NS(=O)(=O)c2ccc3c(c2)OCCO3)c1Br`, the cytotoxicity at 10 µM is 4.4%.

As to `O=C(c1cccc(F)c1)N1CC[C@H]2[C@H]1CCN2CC1CCOCC1`, the cytotoxicity at 10 µM was -75.4%. To `Cc1cc(C)c2nc(C3CC3)cc(C(=O)N3CCCC3C(N)=O)c2c1` (stereo unspecified) belongs -1.11%.

Consider `CCOc1ccc(NC(=O)N(CCN(C)C)C(C)c2ccncc2)cc1` (stereo unspecified), for which the cytotoxicity at 10 µM was found to be 5.42%. As for `Cc1n[nH]c2ncc(CNC3CCN(Cc4ccccn4)CC3)cc12`, the cytotoxicity at 10 µM was determined as 7.14%. Then `COc1ccc(CN2CC(=O)N(c3ccc(C)cc3)CC2C)cc1O` (stereo unspecified), with 4.84%; and `CCn1nc(C)c(CN(CCCN(C)C)Cc2ccccn2)c1C`, with 1.62%.

For the molecule `c1cc(CNCC2CNc3ccnn3C2)cc(OC2CCCC2)n1` (stereo unspecified), the cytotoxicity at 10 µM is -3.02%. `COCC(=O)N1CCC2(CC1)CN(CC1CC1)c1ccc(F)cc12`: the cytotoxicity at 10 µM was -103%. `CC(C)=CCN1C[C@@H]2CN(C(=O)c3ccc(CO)cc3)C[C@]2(C(=O)O)C1`: the cytotoxicity at 10 µM was found to be 2.21%. Then `c1ccc(N2CCc3ncnc(C4CC4)c3CC2)nc1`, with -157%. Then `CCOC(=O)CNC(=O)Cn1c(-c2ccoc2)nc(C)c1C`, with -2.8%; and `Cc1cccc2c(CCNC(=O)NCC[S+](C)[O-])c[nH]c12` (stereo unspecified), with 9.62%. Turning to `COc1cccc(CCNC(=O)CN2CCCC2c2noc(C)n2)c1` (stereo unspecified), the cytotoxicity at 10 µM was -0.489%. Then `CCc1cnc(C)nc1NCc1cnc2c(c1)CCC2`, with 8.83%; and `CNS(=O)(=O)CC(=O)N(C1CCCC1)C1CC1`, with -2.78%; and `C=C(C)CN(CC)S(=O)(=O)c1ccccc1C#N`, with -17.1%. Turning to `CCc1cc(CN2CCCCC2c2ccc(F)cc2)on1` (stereo unspecified), the cytotoxicity at 10 µM was -2.45%. On to `COCc1nccc(C2CCCN(Cc3ccc(C#N)cc3)C2)n1` (stereo unspecified), for which the cytotoxicity at 10 µM came to 6.45%. Then `CCc1nnc(C2Cc3ccccc3CN2Cc2cc(C)no2)o1` (stereo unspecified), with -7.4%; and `CNCC(=O)N1CCC(c2ccnc(Nc3ccc(C)cn3)n2)C1` (stereo unspecified), with -2.29%; and `Cc1ccc(CNC(=O)CN2CCN(CC(O)C3CC3)CC2)cc1` (stereo unspecified), with 4.91%.

As to `Cc1cccc(N2CCc3ncc(CNS(C)(=O)=O)n3CC2)n1`, the cytotoxicity at 10 µM amounted to 8.39%. To `CC1(c2ccccc2)CCC(=O)N(CCN2CCOCC2)C1` (stereo unspecified) belongs -8.65%; to `CCS(=O)(=O)NC[C@]12COC[C@H]1CN(Cc1ccncc1)C2`, 6.01%; to `CCOCC(=O)NCC(CC)(OC)c1ccccc1` (stereo unspecified), -0.478%. Then `COc1cc(CNc2cnn(CCN3CCOCC3)c2)cc(OC)c1`, with -7.38%. To `COCCC(=O)N1CCC2(COCc3cnc(-c4cccnc4)nc32)C1` (stereo unspecified) belongs -115%; to `OC1CCN(c2nc(-c3ccccc3)no2)CC1`, -9.57%. Consider `CN1CCCN(c2nccc(-c3cc(C(=O)O)ccn3)n2)CC1`, for which the cytotoxicity at 10 µM stood at 13.1%. Then `Cc1cc(N(C)C)nc(N2CCn3c(nnc3C3CC3)C2)n1`, with 0.485%. Then `CNC(=O)c1ccc(NC(=O)NC(C)CCc2cccn2C)c(C)c1` (stereo unspecified), with 3.75%; and `CCn1c(Cn2cccn2)nnc1C1CCN(Cc2ccc(C)o2)CC1`, with -1.14%.

For the molecule `O=S1(=O)CCC(c2nnc(-c3cnc4onc(C5CC5)c4c3)o2)C1` (stereo unspecified), the cytotoxicity at 10 µM was 5.89%. For the molecule `Cc1cnccc1CN1Cc2ccccc2OC2(CCC(CO)CC2)C1` (stereo unspecified), the cytotoxicity at 10 µM was -8.83%.

Turning to `Cc1cc(C)n(-c2ccc(C(C)NS(=O)(=O)CCCS(C)(=O)=O)cc2)n1` (stereo unspecified), the cytotoxicity at 10 µM stood at 7.04%. To `Cc1nc(CN(C)C(=O)c2cccc(CC3CCNCC3)c2)no1` belongs -5.56%; to `CS(=O)(=O)c1ccc(NCCC2CCCO2)c(S(C)(=O)=O)c1` (stereo unspecified), -4.27%; to `COc1ccc(C(C)N(C)Cc2c(C3CC3)[nH]c3ncccc23)cc1` (stereo unspecified), -2.45%. Turning to `CCn1cnnc1C1CCN(C(=O)c2ccc(OC(C)C)nc2)CC1`, the cytotoxicity at 10 µM is 1.14%. Regarding `OC(COCc1ccccc1Cl)CN1CCC(c2ccn[nH]2)CC1` (stereo unspecified), the cytotoxicity at 10 µM was -15.1%. Take `COCCCN1CCN([C@@H]2c3ccccc3C3(CCNCC3)[C@H]2O)CC1`: the cytotoxicity at 10 µM is -4.86%. Consider `CCC1CN(C(=O)c2ccc(O)c(C)c2)CCN1C(C)C` (stereo unspecified), for which the cytotoxicity at 10 µM was determined as 1.68%. To `COC[C@@H]1CCC[C@@]12CN(C(=O)N(C)C)CCO2` belongs -102%; to `N#Cc1cc(N2CCC(CS(N)(=O)=O)CC2)c2ccccc2n1`, -11.4%. Then `CS(=O)(=O)CCCNc1cccc(COC2CCCCC2)c1`, with 9.5%; and `CC(C)C1CN(C(=O)Nc2cnn(CC(F)F)c2)CCS1` (stereo unspecified), with 12.6%; and `c1cc(CN2C[C@@H]3OCCN(CCN4CCCC4)[C@@H]3C2)cs1`, with -1.46%. As to `c1nc2onc(C3CC3)c2cc1-c1nnc(C2CC2)o1`, the cytotoxicity at 10 µM was determined as 8.03%. Then `CN1CCN(C2COC3(CCN(Cc4ccsc4)CC3)C2)CC1` (stereo unspecified), with -77.1%. To `CCS(=O)(=O)NCC1OCCc2cn(CC3CCOCC3)nc21` (stereo unspecified) belongs 2.77%; to `O=C(CC1=CCCCC1)N1CCC(Cn2cc(CCO)nn2)CC1`, 3.88%. To `COCCC(=O)N1C[C@H]2CCC[C@@]2(COC)C1` belongs 6.75%. In the case of `COc1ccc(C(C(=O)O)N2CCN(C3CCCC3)CC2)cc1OC` (stereo unspecified), the cytotoxicity at 10 µM was -17.1%. Then `COCCNC(=O)c1cc(C(C)C)nc(N2CCCC2)n1`, with 5.03%.

Take `Cc1ccc(CNC[C@H]2Cn3cc(-c4ccccc4)nc3CO2)cc1`: the cytotoxicity at 10 µM is -9.43%. Then `O=S(=O)(CCC1CCCO1)NCc1ncc(-c2ccccc2)o1` (stereo unspecified), with 3.7%.

Take `Cc1ccc(C2(O)CCN(C(=O)CCn3c(C)cccc3=O)CC2)nc1`: the cytotoxicity at 10 µM was -9.02%. Turning to `CN1CCN(C(=O)[C@@H]2CCO[C@@H]3CCN(c4ncccn4)C[C@@H]32)CC1`, the cytotoxicity at 10 µM is -4.96%. For `CCCOc1cccc(CNC(=O)CN2CCN(C)CC2C)c1` (stereo unspecified), the cytotoxicity at 10 µM is -7.57%.

With `O=C(NC1CCC1)c1cccc(S(=O)(=O)NCc2nc(C3CC3)no2)c1`, the cytotoxicity at 10 µM was -0.0264%.

Consider `c1cc(CNCC2CNc3ccnn3C2)cc(N2CCOCC2)n1` (stereo unspecified), for which the cytotoxicity at 10 µM was -5.13%. Take `CCC(=O)N1CCCN(Cc2cc(F)cc(Br)c2)CC1`: the cytotoxicity at 10 µM is 10.3%. To `O=C(NCCNc1cc(-n2cccc2)ncn1)c1cccs1` belongs -2.56%; to `CNC(=O)COc1cccc(CNC(=O)c2c(C)noc2C(C)C)c1`, -2.8%. To `O=S(=O)(c1cncc(F)c1)N1CCC2(CCOC2)C1` (stereo unspecified) belongs -0.872%. Then `Cc1ccc(O)c(C(=O)N2CCOCC2c2c(C)n[nH]c2C)c1` (stereo unspecified), with -10.8%.

Take `CN(CCOCC1CC1)C(=O)Nc1ccc([S+](C)[O-])c(F)c1` (stereo unspecified): the cytotoxicity at 10 µM is -1.7%.

With `CC(C#N)CSc1ccccc1NCC(=O)NC1CCCCC1` (stereo unspecified), the cytotoxicity at 10 µM is 9.37%. Consider `OC(c1ccccn1)C1CCN(Cc2cc3n(n2)CCCNC3)CC1` (stereo unspecified), for which the cytotoxicity at 10 µM is 6.89%.

Turning to `Cn1ccc2c(-c3nccc(N)n3)ccnc21`, the cytotoxicity at 10 µM is -16%. Then `CCn1cc(CN(C)c2nc(C)c3ccc(S(C)(=O)=O)cc3n2)cn1`, with 48.8%; and `CC(C)c1noc(CCCC(=O)NC(C)c2ccccn2)n1` (stereo unspecified), with -4.36%; and `Cc1nc(C2CN(Cc3ccccc3C)CCO2)no1` (stereo unspecified), with -1.51%.

As to `Cc1nc(C2(O)CCCNCC2)sc1CCOc1ccccc1Cl` (stereo unspecified), the cytotoxicity at 10 µM is -28.1%. `O=C(Cc1ccccc1)N1CCC(c2nnc(-c3ccccn3)o2)CC1`: the cytotoxicity at 10 µM turned out to be 2.83%. Then `CCc1nc(C)sc1CN1CCc2[nH]nc(-c3ccc(F)c(F)c3)c2C1`, with 5.57%; and `Cc1ccc(CNc2cc3[nH]c(O)nc3cc2C)cc1`, with 22.2%; and `CN(C)S(=O)(=O)N1CCC(C(O)c2ccc(Cl)cc2)CC1` (stereo unspecified), with -21.4%. To `Cc1cc(CN(C)C(=O)NCc2ccnc(SC(C)(C)C)c2)no1` belongs 10.4%; to `CC(O)CNC(=O)NCCCN1CCN(c2ncccn2)CC1` (stereo unspecified), -48.8%.

On to `CNc1cc(CCNC(=O)c2cccnc2)nc(-c2ccncc2)n1`, for which the cytotoxicity at 10 µM was 1.52%. Turning to `CC(C)NCc1nc(-c2ccc3c(c2)OCO3)c[nH]1`, the cytotoxicity at 10 µM is 6.24%.

Regarding `CC1=N[C@@]2(CC[C@@H]3CN(Cc4ccccc4F)C[C@@H]32)C(=O)N1C`, the cytotoxicity at 10 µM turned out to be 3.76%. Turning to `CSCCC(=O)N1CCCN(c2ccccc2C)CC1`, the cytotoxicity at 10 µM is -9.31%.

For the molecule `CCN1C[C@@H]2CN(C(=O)NCc3ccccc3)CCC[C@]2(C(=O)O)C1`, the cytotoxicity at 10 µM was 3.47%. Then `Cc1cncc(C(=O)N2CC[C@@H]3[C@H]2CCC(=O)N3CCN(C)C)c1`, with -4.84%. Then `Cc1cc(C)c2nc(CN3CCC(C#N)CC3)cc(O)c2c1`, with 6.27%.

In the case of `O=C(CCS(=O)(=O)C1CCCC1)NCc1ccccc1Cn1cncn1`, the cytotoxicity at 10 µM was -4.9%.

Turning to `CC(C)c1nc(C2CCCN(C(=O)CN3CCCNC3=O)C2)no1` (stereo unspecified), the cytotoxicity at 10 µM was -4.1%. Regarding `Cc1nn(C)c(N2CCOCC2)c1CNC1CCC(O)CC1` (stereo unspecified), the cytotoxicity at 10 µM was -13.2%. To `Cc1n[nH]c(C)c1-c1cnc(C2CCN(S(C)(=O)=O)CC2)cn1` belongs -1.57%; to `CCCNC(=O)C1CCN(Cc2csc(C(C)C)n2)CC1`, -19.5%. To `Clc1ccc(OCCCN2CCN(c3cnccn3)CC2)cc1` belongs -8.11%; to `CC(C)COC1CC2(CCN(Cc3nccn3C)CC2)C1`, -158%; to `O=S(=O)(CCCNCCn1cccn1)c1ccccc1`, 5.96%.

The record behind these values is ChEMBL document CHEMBL4513216, “Probing the Open Global Health Chemical Diversity Library for Multistage-Active Starting Points for Next-Generation Antimalarials” (ACS Infect Dis, 2020).
